In ChEMBL document CHEMBL2046374, “Synthesis and biological evaluation of vinyl ether-containing azole derivatives as inhibitors of Trichophyton rubrum” (2012):
In brackets after ≈: the same amount, converted by molar mass.

Tested on: Trichophyton rubrum
Test: Antifungal activity against Trichophyton rubrum incubated at 35 degC for 72 hrs by NCCLS based microbroth dilution method
Assay type: functional
Summary of the method: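 Broth microdilution in 96-well plates per NCCLS; compounds dissolved in DMSO, serially diluted in growth medium, inoculated, incubated at 35 °C, read at 72 h for T. rubrum. MIC80 taken as first well with ~80% growth reduction versus drug-free well. Fluconazole, itraconazole, voriconazole, omoconazole and amphotericin B as positive controls. Tests run three times; mean of replicates reported.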

SMILES	MIC80 [mg/L]
C/C(=C(/OCCCCOc1ccc(F)cc1)c1ccc(F)cc1F)n1cncn1.O=[N+]([O-])O	0.025
C/C(=C(/OCCCCOc1cccc(Cl)c1)c1ccc(F)cc1F)n1cncn1.O=[N+]([O-])O	0.025
C/C(=C(/OCCCCCCOc1ccc(Cl)cc1)c1ccc(F)cc1F)n1cncn1.O=[N+]([O-])O	2.5
CCC(C)n1ncn(-c2ccc(N3CCN(c4ccc(OCC5COC(Cn6cncn6)(c6ccc(Cl)cc6Cl)O5)cc4)CC3)cc2)c1=O (stereo not given) [ITRACONAZOLE]	0.125 (≈ 0.177 µM)
C/C(=C(/OCCCCOc1ccc(Cl)cc1Cl)c1ccc(F)cc1F)n1cncn1.O=[N+]([O-])O	2
C/C(=C(/OCCCCOc1ccc(Cl)cc1)c1ccc(F)cc1F)n1cncn1.O=[N+]([O-])O	0.0625
C/C(=C(/OCCCCOc1ccc(Br)cc1)c1ccc(F)cc1F)n1cncn1.O=[N+]([O-])O	0.05
OC(Cn1cncn1)(Cn1cncn1)c1ccc(F)cc1F [FLUCONAZOLE]	4 (≈ 13.1 µM)
C/C(=C(/OCCCCOc1ccccc1Cl)c1ccc(F)cc1F)n1cncn1.O=[N+]([O-])O	0.1
C/C(=C(/OCCOc1ccc(Cl)cc1)c1ccc(Cl)cc1Cl)n1ccnc1 [OMOCONAZOLE]	0.1 (≈ 0.236 µM)
C/C(=C(/OCCCOc1ccc(F)cc1)c1ccc(F)cc1F)n1cncn1.O=[N+]([O-])O	0.1
C/C(=C(/OCCCOc1ccc(Br)cc1)c1ccc(F)cc1F)n1cncn1.O=[N+]([O-])O	0.25
C/C(=C(/OCCOc1ccc(Cl)cc1)c1ccc(F)cc1F)n1cncn1.O=[N+]([O-])O	0.2
C/C(=C(/OCCCOc1ccc(C)cc1)c1ccc(F)cc1F)n1cncn1.O=[N+]([O-])O	2.5
C[C@@H]1[C@H](O)[C@@H](C)/C=C/C=C/C=C/C=C/C=C/C=C/C=C/[C@H](O[C@@H]2O[C@H](C)[C@@H](O)[C@H](N)[C@@H]2O)C[C@@H]2O[C@](O)(C[C@@H](O)C[C@@H](O)[C@H](O)CC[C@@H](O)C[C@@H](O)CC(=O)O[C@H]1C)C[C@H](O)[C@H]2C(=O)O [AMPHOTERICIN B]	2 (≈ 2.16 µM)
C/C(=C(/OCCCCOc1ccc(C)cc1)c1ccc(F)cc1F)n1cncn1.O=[N+]([O-])O	0.2
C/C(=C(/OCCCCCOc1ccc(Cl)cc1)c1ccc(F)cc1F)n1cncn1.O=[N+]([O-])O	0.25
C[C@@H](c1ncncc1F)[C@](O)(Cn1cncn1)c1ccc(F)cc1F [VORICONAZOLE]	0.0625 (≈ 0.179 µM)
C/C(=C(/OCCCOc1ccc(Cl)cc1)c1ccc(F)cc1F)n1cncn1.O=[N+]([O-])O	0.125
C/C(=C(/OCCCCOc1c(Cl)cc(Cl)cc1Cl)c1ccc(F)cc1F)n1cncn1.O=[N+]([O-])O	> 20
